The results in this text go back to PubChem BioAssay.

Calls of active or inactive are those of the source.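 Rule for the calls, unless noted: active = viability at or below 10% of carrier control in both of two separate runs; inconclusive = viability at or below 10% in only one of the two runs; inactive = the rest.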

Assay [1] can be described thus: Her2 expression decrease, cell viability multiplex – SKBR3 breast tumor cells, AlphaScreen, ATP viability, primary screen (AID 461;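 active = Her2 level under about 52% in both replicate screens, with viability over 70% of control, limit read from the data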;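 for Her2 level: lower value means less Her2 protein in the cells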;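 for viability: percent of carrier control wells set as 100% viability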). Particulars: SKBR3 Her2 protein level, 18-24 h, measured here: SKBR3 viability, ATP luminescence, at 10 µM.
The target of assay [2] is Receptor tyrosine-protein kinase erbB-2 (Homo sapiens) (UniProt P04626). Described as above. The following applies: 18-24 h, at 10 µM, stronger effect = lower value.
Chain of Receptor tyrosine-protein kinase erbB-2 (Homo sapiens) (P04626 whole entry, looked up): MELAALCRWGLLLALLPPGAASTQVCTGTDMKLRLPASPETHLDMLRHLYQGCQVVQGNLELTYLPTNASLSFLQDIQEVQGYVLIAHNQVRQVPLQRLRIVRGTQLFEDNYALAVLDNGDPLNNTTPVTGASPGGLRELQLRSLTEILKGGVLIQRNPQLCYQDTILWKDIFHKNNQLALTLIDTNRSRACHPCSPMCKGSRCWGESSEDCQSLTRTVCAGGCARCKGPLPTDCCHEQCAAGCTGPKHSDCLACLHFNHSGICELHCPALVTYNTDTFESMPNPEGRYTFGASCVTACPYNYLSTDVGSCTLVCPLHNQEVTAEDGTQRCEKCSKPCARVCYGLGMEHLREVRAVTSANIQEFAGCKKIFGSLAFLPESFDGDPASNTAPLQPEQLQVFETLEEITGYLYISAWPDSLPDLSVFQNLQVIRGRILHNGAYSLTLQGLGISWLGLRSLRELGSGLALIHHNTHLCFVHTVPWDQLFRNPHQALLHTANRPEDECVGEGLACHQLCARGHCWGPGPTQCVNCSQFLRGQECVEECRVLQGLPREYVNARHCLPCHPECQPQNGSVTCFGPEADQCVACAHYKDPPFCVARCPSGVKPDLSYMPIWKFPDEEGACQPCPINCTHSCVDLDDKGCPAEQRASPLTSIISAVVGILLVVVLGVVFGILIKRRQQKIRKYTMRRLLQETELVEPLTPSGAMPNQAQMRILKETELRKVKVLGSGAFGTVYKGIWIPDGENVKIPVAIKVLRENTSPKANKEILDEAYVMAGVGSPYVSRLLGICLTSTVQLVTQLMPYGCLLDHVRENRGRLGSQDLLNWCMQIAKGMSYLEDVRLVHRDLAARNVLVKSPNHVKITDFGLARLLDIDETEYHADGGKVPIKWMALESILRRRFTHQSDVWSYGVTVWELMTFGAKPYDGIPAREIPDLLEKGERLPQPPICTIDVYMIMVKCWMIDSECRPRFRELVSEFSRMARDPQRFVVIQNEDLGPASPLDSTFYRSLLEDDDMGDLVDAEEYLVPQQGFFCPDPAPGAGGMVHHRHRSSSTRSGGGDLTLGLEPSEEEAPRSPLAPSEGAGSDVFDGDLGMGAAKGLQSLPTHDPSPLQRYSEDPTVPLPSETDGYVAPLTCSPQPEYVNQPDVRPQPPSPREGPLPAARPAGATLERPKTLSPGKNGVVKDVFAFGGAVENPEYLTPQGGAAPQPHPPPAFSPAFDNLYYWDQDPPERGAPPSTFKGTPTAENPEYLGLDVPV
Assay [3] can be described thus: reduced viability of SK-BR-3 breast cancer cells – cell-based, 24 h, human, pilot screen (AID 572).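 Note: compound exposure lasted between 18 and 24 h rather than exactly 24 h; 100% = carrier-treated control wells.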 The following applies: SK-BR-3 viability, CellTiter-Glo luminescence, at 10 µM, stronger effect = lower value.
A short description of assay [4]: HUVEC growth inhibition – cell-based, human, primary screen (AID 575;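 active = viability at or below 30% in both replicate assays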;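 note: 100% = median of untreated cell wells with 0.1% DMSO on each plate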). Particulars: HUVEC proliferation, CellTiter-Glo luminescence, 72 h; at 10 µM; stronger effect = lower value. The procedure, abridged:
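Test system: HUVEC primary cells. Quantity: 1250 endothelial cells in each well. Dosing: single-point 10 µM, DMSO 0.1% final. Incubation: 72 h treatment at 37 °C. Measured by: CTG luminescence. Control set: DMSO cell controls and MePR drug controls. Plate: collagen-coated 384-well format.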
Background: In ATP-based viability assays light output follows the ATP content of the culture.

Assay [5] in a line: H69AR cell proliferation blockers – human, duplicate replicates, primary screen (AID 580;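 active = viability at or under a set limit in both replicates, limit being median viability minus 3 SD, cut at about 48% in these data, passing the limit was not always enough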;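 note: 100% = mean luminescence of untreated wells and 0% = no signal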). Particulars: H69AR lung tumor cells viability, ATP luminescence, 72 h; at 10 µM; stronger effect = lower value.
Assay [6] can be described thus: MRP1 drug-resistance reversers in H69AR cells – cell-based, doxorubicin co-treatment, pilot screen (AID 601;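 active = viability loss from added drug above about 55%, and viability with drug at most 40%, in both replicates, limit read from the data, passing the limit was not always enough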). Particulars: CellTiter-Glo, 72 h, at 10 µM; for differential viability (reversal): stronger effect = higher value.
Assay [7] can be described thus: yeast transport mutant growth inhibition pilot in 384-well plates, post-Golgi transport modulator project (AID 636; in the data active = inhibition above about 31%). Particulars: absorbance 615 nm, about 18 h, stronger effect = higher value.
The nature of assay [8]: growth suppression of yeast trafficking mutant, preliminary HTS, modulators of trafficking downstream of Golgi apparatus project, 1536-format plate, OD 615 nm (AID 637; in the data active = inhibition above about 30%). The following applies: yeast transport mutant growth, absorbance 615 nm, 18 h; stronger effect = higher value.
The mark [9] stands for this setting: H69AR cells + 2 uM doxorubicin, measured here: viability with 2 uM doxorubicin, stronger effect = lower value.
Setting [10] is: H69AR cells, compound alone cytotoxicity.

With `CCCOc1ccc(N2C(=O)C3ON(c4ccccc4)C(c4ccc(O)c(OC)c4)C3C2=O)cc1` (stereo not given), the viability (as a rule, a read-out of living cells in per cent, often relative to untreated cells) in assay [1] was 106%; in assay [3] it was 106% (inactive); in assay [4] it was 71.6% (inactive); in assay [5] it was 93.8% (inactive); in assay [6] (setting [9]), 83.3%; in assay [6] (setting [10]) it was 93.8%. In assay [2], the Her2 level was 100% (inactive). Moreover, the differential viability (reversal) in assay [6] (H69AR cells + 2 uM doxorubicin) was 10.6% (inactive). The inhibition (in general, the change of the read-out against control, counted positive when it falls) in assay [7] is -3.03% (inactive); in assay [8] it was 3.55% (inactive).

Take `O=C(CSc1ncnc2c1cnn2Cc1ccccc1)Nc1ccc2c(c1)OCCO2`: the viability in assay [1] is 109%; in assay [3] it was 109% (inactive); in assay [4], 74.9% (inactive); in assay [5], 56.1% (inactive); in assay [6] (setting [9]), 61.3%; in assay [6] (setting [10]), 56.1%. Also, in assay [2], the Her2 level was 98.5% (inactive). Moreover, the differential viability (reversal) in assay [6] (H69AR cells + 2 uM doxorubicin) is -5.15% (inactive). Also, the inhibition is -4.68% (inactive) in assay [7] and -6.23% (inactive) in assay [8].

As for `CCOC(=O)C1CCN(S(=O)(=O)c2cc(Cl)c(C)cc2OC)CC1`, the viability in assay [1] is 90%; in assay [3] it was 90% (inactive); in assay [4], 105% (inactive); in assay [5], 85.2% (inactive); in assay [6] (setting [9]), 94.6%; in assay [6] (setting [10]), 85.2%. In assay [2], the Her2 level is 92.5% (inactive). The differential viability (reversal) in assay [6] (H69AR cells + 2 uM doxorubicin) is -9.44% (inactive). The inhibition was -2.5% (inactive) in assay [7] and -3.39% (inactive) in assay [8].

In the case of `COc1cccc(OC)c1C(=O)n1nc(C)cc1C`, the viability is 84.5% in assay [1]; 84.5% (inactive) in assay [3]; 110% (inactive) in assay [4]; 98.8% (inactive) in assay [5]; 95.5% in assay [6] (setting [9]); 98.8% in assay [6] (setting [10]). Also, the Her2 level in assay [2] was 87% (inactive). In assay [6] (H69AR cells + 2 uM doxorubicin), the differential viability (reversal) is 3.22% (inactive). Also, the inhibition in assay [7] was 1.18% (inactive); in assay [8], 4.1% (inactive).

For the molecule `COc1ccc(CC(=O)Nc2ccc(-c3nnc(-c4ccc(C)cc4)o3)cc2)cc1`, the viability in assay [1] was 114%; in assay [3] it was 114% (inactive); in assay [4] it was 69.9% (inactive); in assay [5] it was 4.72% (active); in assay [6] (setting [9]), 4.76%; in assay [6] (setting [10]), 4.72%. Also, the Her2 level in assay [2] is 81.5% (inactive). For the same molecule, the differential viability (reversal) in assay [6] (H69AR cells + 2 uM doxorubicin) is -0.04% (inactive). The inhibition in assay [7] was -1.58% (inactive); in assay [8], -1.75% (inactive).

Turning to `COc1ccc(OC)c(C2/C(=C(\O)c3ccc4c(c3)OCCO4)C(=O)C(=O)N2CCCN(C)C)c1` (stereo not given), the viability in assay [1] was 102%; in assay [3], 102% (inactive); in assay [4] it was 111% (inactive); in assay [5], 101% (inactive); in assay [6] (setting [9]) it was 91.3%; in assay [6] (setting [10]) it was 101%. Also, in assay [2], the Her2 level is 76.5% (inactive). In assay [6] (H69AR cells + 2 uM doxorubicin), the differential viability (reversal) was 9.38% (inactive). For the same molecule, the values for the inhibition in assay [7] and in assay [8] were -4.05% (inactive) and -3.81% (inactive), respectively.

For `CC1CCN(C(=O)CN2C(=O)C(C)(C)Oc3ccc(C(=O)NC4CCCC4)cc32)CC1`, the viability in assay [1] is 82%; in assay [3], 82% (inactive); in assay [4], 83.1% (inactive); in assay [5], 93.4% (inactive); in assay [6] (setting [9]), 88.9%; in assay [6] (setting [10]), 93.4%. For the same molecule, the Her2 level in assay [2] was 104% (inactive). Moreover, the differential viability (reversal) in assay [6] (H69AR cells + 2 uM doxorubicin) is 4.5% (inactive). Further, the inhibition in assay [7] was -5% (inactive); in assay [8], -7.05% (inactive).

Take `CCOc1cc(N2CCOCC2)c(OCC)cc1NC(=O)COC(=O)CCc1c[nH]c2ccccc12`: the viability in assay [1] was 97.5%; in assay [3] it was 97.5% (inactive); in assay [4], 105% (inactive); in assay [5], 99.4% (inactive); in assay [6] (setting [9]) it was 94.8%; in assay [6] (setting [10]), 99.4%. In assay [2], the Her2 level was 98.5% (inactive). Also, in assay [6] (H69AR cells + 2 uM doxorubicin), the differential viability (reversal) was 4.66% (inactive). The inhibition in assay [7] is -8.38% (inactive); in assay [8] it was -8.83% (inactive).

For the molecule `C=CCn1c(C)cc(C(=O)CSc2nc3ccccc3c(=O)[nH]2)c1C`, the viability in assay [1] is 90.5%; in assay [3], 90.5% (inactive); in assay [4] it was 61.5% (inactive); in assay [5] it was 77.8% (inactive); in assay [6] (setting [9]), 81.8%; in assay [6] (setting [10]) it was 77.8%. Also, in assay [2], the Her2 level is 92.5% (inactive). Besides, the differential viability (reversal) in assay [6] (H69AR cells + 2 uM doxorubicin) was -4.06% (inactive). The inhibition in assay [7] is 54.1% (active); in assay [8] it was 37.6% (active).

With `CC(C)COC(=O)NCC12C=CC(O1)C1C(=O)N(c3ccc(Cl)cc3)C(=O)C12` (stereo not given), the viability in assay [1] was 96%; in assay [3] it was 96% (inactive); in assay [4], 116% (inactive); in assay [5], 89.9% (inactive); in assay [6] (setting [9]) it was 92.5%; in assay [6] (setting [10]) it was 89.9%. The Her2 level in assay [2] was 99.5% (inactive). Also, the differential viability (reversal) in assay [6] (H69AR cells + 2 uM doxorubicin) is -2.55% (inactive). The values for the inhibition in assay [7] and in assay [8] were -6.16% (inactive) and -7.3% (inactive), respectively.
